Results on twelve molecules are retold here after ChEMBL document CHEMBL1140546, “3,5-Disubstituted quinolines as novel c-Jun N-terminal kinase inhibitors” (Bioorg Med Chem Lett, 2007).

Where only a bound is given, the exact number is not on record here.

The target in this assay is Mitogen-activated protein kinase 10 (Homo sapiens, UniProt P53779). As to the kind of experiment: Inhibition of JNK3 by HTRF assay. In a few lines: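 JNK3 phosphorylation of biotinylated-ATF2, final 0.3 nM JNK3, 0.4 nM substrate, 1 μM ATP. The phospho-Thr71-ATF-2 product is detected with a Europium-cryptate-labeled anti-phospho-Thr71-ATF-2 antibody. IC50 values are means of three experiments.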
(In general: In TR-FRET formats the signal depends on donor and acceptor labels being close together.)

Chain of Mitogen-activated protein kinase 10 (P53779 whole entry): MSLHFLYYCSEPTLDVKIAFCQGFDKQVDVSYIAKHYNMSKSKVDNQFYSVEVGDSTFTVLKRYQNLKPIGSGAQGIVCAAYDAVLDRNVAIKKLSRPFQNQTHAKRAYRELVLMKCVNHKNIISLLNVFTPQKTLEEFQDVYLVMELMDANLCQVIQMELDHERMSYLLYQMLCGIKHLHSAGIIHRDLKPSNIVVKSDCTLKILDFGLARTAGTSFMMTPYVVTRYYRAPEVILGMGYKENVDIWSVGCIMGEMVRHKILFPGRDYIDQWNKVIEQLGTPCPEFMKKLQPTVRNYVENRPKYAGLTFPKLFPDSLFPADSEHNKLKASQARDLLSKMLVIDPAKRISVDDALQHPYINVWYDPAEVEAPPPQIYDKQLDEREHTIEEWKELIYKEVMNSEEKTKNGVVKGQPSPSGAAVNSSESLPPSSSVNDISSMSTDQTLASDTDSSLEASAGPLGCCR

As usually defined, the IC50 is the concentration needed to halve the response being measured. A higher IC50 goes with a need for much substance. As for `CC(=O)Nc1ccc(-c2cnc3ccc4ccncc4c3c2)cc1`, the concentration for half-maximal inhibition (IC50) is 530 nM.

In the case of `c1ccc(-c2cnc3ccc4ccncc4c3c2)cc1`, the IC50 was 1000 nM.

The molecule `c1cc2ccc3ncc(-c4ccc(N5CCOCC5)cc4)cc3c2cn1` registered a 50% inhibitory concentration (IC50) of 1300 nM.

With `Nc1ccc(-c2cnc3ccc4ccncc4c3c2)cc1`, the 50% inhibitory concentration (IC50) is 510 nM.

`CS(=O)(=O)Nc1ccc(-c2cnc3cccc(Nc4ncccc4Cl)c3c2)cc1` displayed an IC50 of 15000 nM.

In the case of `c1cc2ccc3ncc(-c4ccc(-c5ccn[nH]5)cc4)cc3c2cn1`, the midpoint of inhibition, the IC50, lay at 3600 nM.

`CS(=O)(=O)Nc1ccc(-c2cnc3ccc4ccncc4c3c2)cc1`: half-maximal inhibition (IC50) required 930 nM.

On to `CC(=O)N(C(C)=O)c1ccc(-c2cnc3ccc4ccncc4c3c2)cc1`, for which the IC50 amounted to 1600 nM.

For `c1ccc(-c2ccc(-c3cnc4ccc5ccncc5c4c3)cc2)cc1`, the IC50 is > 20000 nM.

Consider `CS(=O)(=O)N(c1ccc(-c2cnc3ccc4ccncc4c3c2)cc1)S(C)(=O)=O`, for which the IC50 stood at 210 nM.

`CS(=O)(=O)Nc1ccc(-c2cnc3cccc(Nc4ncccn4)c3c2)cc1` displayed an IC50 of 480 nM.

As to `CS(=O)(=O)Nc1ccc(-c2cnc3cccc(Nc4ccc(Cl)cn4)c3c2)cc1`, the concentration for half-maximal inhibition (IC50) was 120 nM.
